logP, logKw and IC50 data for 14 compounds are collected here from ChEMBL document CHEMBL4190210, “Derivatives of the Lignan 7'-Hydroxymatairesinol with Antioxidant Properties and Enhanced Lipophilicity” (J Nat Prod, 2017).

Data set [1] can be described thus: Lipophilicity, log P of the compound. It is filed as physicochemical. The settings on record: octanol/water.
Data set [2] is described as follows: Lipophilicity, log Kw of the compound by reversed-phase UHPLC analysis. To be noted: water/acetonitrile. The format is physicochemical. The procedure, abridged:
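Binary elution with water and acetonitrile, each containing 0.1% formic acid. Detection by UV at 254 nm and by negative/positive ESIMS selected ion monitoring.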

The nature of data set [3]: Antioxidant activity assessed as DPPH radical scavenging activity at test compound/DPPH volume ratio 1:1 after 1 hr by UV-spectrophotometric method. The format is functional. The procedure, abridged: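 DPPH 200 µM in methanol. Antioxidant stocks were 1 mM in methanol, diluted to 2–200 µM. The reaction was started by adding 1 mL DPPH solution to 1 mL antioxidant solution (1:1). Samples were incubated 1 h, an interval chosen from a time-course study.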
(In general: The DPPH test is a chemical assay of radical scavenging.)

A short description of data set [4]: Antioxidant activity assessed as DPPH radical scavenging activity at test compound/DPPH volume ratio 3:1 incubated under dark condition for 30 mins by spectrophotometric method. It is filed as functional.

Usually logP stands for a log measure of how a compound divides between an organic and an aqueous phase. A low value points to lower lipophilicity. On to `CCCCCCCCOC(=O)c1cc(O)c(O)c(O)c1` [OCTYL_GALLATE], for which the log partition coefficient (logP) in data set [1] was 4.1.

Turning to `CCCCCCCCCCCCCCCCCC(=O)O[C@@H](c1ccc(O)c(OC)c1)[C@H]1COC(=O)[C@@H]1Cc1ccc(O)c(OC)c1`, the logKw in data set [2] was determined as 5.5.

Usually IC50 stands for the concentration that inhibits the measured activity by half. On to `CCCCCCCC(=O)OC(c1ccc(O)c(OC)c1)[C@H]1COC(=O)[C@@H]1Cc1ccc(O)c(OC)c1` (stereo partly specified), for which the half-maximal inhibitory concentration (IC50) in data set [3] was 24.1 µM.

The compound `CCCCCCCCCCCC(=O)O[C@@H](c1ccc(O)c(OC)c1)[C@H]1COC(=O)[C@@H]1Cc1ccc(O)c(OC)c1` showed a logKw in data set [2] of 3.68.

Take `O=C1O[C@H]([C@@H](O)CO)C(O)=C1O` [ASCORBIC ACID]: the IC50 in data set [4] is 12.6 µM; in data set [3], 20.3 µM.

In turn, `CCCCCCCCCCCCCCCCCC(=O)O[C@H](c1ccc(O)c(OC)c1)[C@H]1COC(=O)[C@@H]1Cc1ccc(O)c(OC)c1` displayed a logKw in data set [2] of 5.43.

In the case of `COc1cc(C[C@H]2C(=O)OC[C@@H]2[C@H](O)c2ccc(O)c(OC)c2)ccc1O` [HYDROXYMATAIRESINOL], the logKw in data set [2] was determined as 1.49. Further, the IC50 in data set [3] turned out to be 20 µM.

Turning to `Cc1c(C)c2c(c(C)c1O)CC[C@@](C)(CCC[C@H](C)CCC[C@H](C)CCCC(C)C)O2` (racemic) [ALPHA-TOCOPHEROL], the half-maximal inhibitory concentration (IC50) in data set [3] turned out to be 23.5 µM.

For `CCCCCCCCCCCC(=O)OC(c1ccc(O)c(OC)c1)[C@H]1COC(=O)[C@@H]1Cc1ccc(O)c(OC)c1` (stereo partly specified), the concentration for half-maximal inhibition (IC50) in data set [3] amounted to 24.5 µM.

For `CCCCCCCCCCCC(=O)O[C@H](c1ccc(O)c(OC)c1)[C@H]1COC(=O)[C@@H]1Cc1ccc(O)c(OC)c1`, the logKw in data set [2] was found to be 3.63.

In turn, `CCCCCCCC(=O)O[C@@H](c1ccc(O)c(OC)c1)[C@H]1COC(=O)[C@@H]1Cc1ccc(O)c(OC)c1` displayed a logKw in data set [2] of 3.12.

In data set [2], `CCCCCCCC(=O)O[C@H](c1ccc(O)c(OC)c1)[C@H]1COC(=O)[C@@H]1Cc1ccc(O)c(OC)c1` displayed a logKw of 3.06.

With `Cc1cc(C(C)(C)C)c(O)c(C(C)(C)C)c1` [BUTYLATED HYDROXYTOLUENE], the IC50 in data set [3] is 34 µM.

In the case of `CCCCCCCCCCCCCCCCCC(=O)OC(c1ccc(O)c(OC)c1)[C@H]1COC(=O)[C@@H]1Cc1ccc(O)c(OC)c1` (stereo partly specified), the IC50 in data set [3] amounted to 25.2 µM.
